Reference: ChEMBL document CHEMBL4351006, “A new exploration towards aminothiazolquinolone oximes as potentially multi-targeting antibacterial agents: Design, synthesis and evaluation acting on microbes, DNA, HSA and topoisomerase IV” (Eur J Med Chem, 2019)
≈ marks a conversion by molar mass, not a printed value.

Tests used:
Klebsiella pneumoniae = test: Antibacterial activity against Klebsiella pneumoniae assessed as reduction in bacterial cell viability incubated for 24 hrs by two fold serial dilution method; format: functional
Summary of the method: (§1)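 Broth two-fold serial dilution run to CLSI guidelines. Chloromycin, norfloxacin and fluconazole served as reference drugs.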

Candida parapsilosis = test: Antifungal activity against Candida parapsilosis ATCC 22019 assessed as reduction in fungal cell viability incubated for 24 hrs by two fold serial dilution method; conditions: Lodderomyces parapsilosis, ATCC 22019, 24 h
Staphylococcus aureus [1] = test: Antibacterial activity against methicillin resistant Staphylococcus aureus N315 assessed as reduction in bacterial cell viability incubated for 24 hrs by two fold serial dilution method; format: functional; conditions: N315, 24 h
Summary of the method: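 MIC by two-fold serial dilution following CLSI, with chloromycin and norfloxacin as reference drugs.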

Enterococcus faecalis = test: Antibacterial activity against Enterococcus faecalis assessed as reduction in bacterial cell viability incubated for 24 hrs by two fold serial dilution method; format: functional; summary of the method: as §1
Escherichia coli [2] = test: Antibacterial activity against Escherichia coli ATCC 25922 assessed as reduction in bacterial cell viability incubated for 24 hrs by two fold serial dilution method; format: functional; conditions: ATCC 25922, 24 h; summary of the method: as §1
Staphylococcus aureus [3] = test: Antibacterial activity against Staphylococcus aureus ATCC 25923 assessed as reduction in bacterial cell viability incubated for 24 hrs by two fold serial dilution method; format: functional; conditions: ATCC 25923, 24 h; summary of the method: as §1
Aspergillus fumigatus = test: Antifungal activity against Aspergillus fumigatus assessed as reduction in fungal cell viability incubated for 24 hrs by two fold serial dilution method; format: functional; summary of the method: as §1
Acinetobacter baumannii = test: Antibacterial activity against Acinetobacter baumannii assessed as reduction in bacterial cell viability incubated for 24 hrs by two fold serial dilution method; format: functional; summary of the method: as §1
Pseudomonas aeruginosa [4] = test: Antibacterial activity against Pseudomonas aeruginosa assessed as reduction in bacterial cell viability incubated for 24 hrs by two fold serial dilution method; format: functional; summary of the method: as §1
Staphylococcus aureus [5] = test: Antibacterial activity against Staphylococcus aureus ATCC 29213 assessed as reduction in bacterial cell viability incubated for 24 hrs by two fold serial dilution method; format: functional; conditions: ATCC 29213, 24 h; summary of the method: as §1
Candida albicans [6] = test: Antifungal activity against Candida albicans ATCC 90023 assessed as reduction in fungal cell viability incubated for 24 hrs by two fold serial dilution method; format: functional; conditions: ATCC 90023, 24 h; summary of the method: as §1
Candida tropicalis = test: Antifungal activity against Candida tropicalis assessed as reduction in fungal cell viability incubated for 24 hrs by two fold serial dilution method; format: functional; summary of the method: as §1
Pseudomonas aeruginosa [7] = test: Antibacterial activity against Pseudomonas aeruginosa ATCC 27853 assessed as reduction in bacterial cell viability incubated for 24 hrs by two fold serial dilution method; format: functional; conditions: ATCC 27853, 24 h; summary of the method: as §1
Candida albicans [8] = test: Antifungal activity against Candida albicans assessed as reduction in fungal cell viability incubated for 24 hrs by two fold serial dilution method; format: functional; summary of the method: as §1
Escherichia coli [9] = test: Antibacterial activity against Escherichia coli assessed as reduction in bacterial cell viability incubated for 24 hrs by two fold serial dilution method; format: functional; summary of the method: as §1
Staphylococcus aureus [10] = test: Antibacterial activity against Staphylococcus aureus assessed as reduction in bacterial cell viability incubated for 24 hrs by two fold serial dilution method; format: functional; summary of the method: as §1

## CCn1cc(-c2csc(N)n2)c(=O)c2cc(N3CCN(C/C(C)=N/O)CC3)c(Cl)cc21
Klebsiella pneumoniae
  MIC: 139 µM (≈ 64.1 µg/mL)
Candida parapsilosis
  MIC: 278 µM (≈ 128 µg/mL)
Staphylococcus aureus [1]
  MIC: 139 µM (≈ 64.1 µg/mL)
Enterococcus faecalis
  MIC: 139 µM (≈ 64.1 µg/mL)
Escherichia coli [2]
  MIC: 278 µM (≈ 128 µg/mL)
Staphylococcus aureus [3]
  MIC: 17 µM (≈ 7.84 µg/mL)
Aspergillus fumigatus
  MIC: 278 µM (≈ 128 µg/mL)
Acinetobacter baumannii
  MIC: 278 µM (≈ 128 µg/mL)
Pseudomonas aeruginosa [4]
  MIC: 139 µM (≈ 64.1 µg/mL)
Staphylococcus aureus [5]
  MIC: 139 µM (≈ 64.1 µg/mL)
Candida albicans [6]
  MIC: 139 µM (≈ 64.1 µg/mL)
Candida tropicalis
  MIC: 278 µM (≈ 128 µg/mL)
Pseudomonas aeruginosa [7]
  MIC: 555 µM (≈ 256 µg/mL)
Candida albicans [8]
  MIC: 69 µM (≈ 31.8 µg/mL)
Escherichia coli [9]
  MIC: 69 µM (≈ 31.8 µg/mL)
Staphylococcus aureus [10]
  MIC: 35 µM (≈ 16.1 µg/mL)

## CCO/N=C(\C)CN1CCN(c2cc3c(cc2F)c(=O)c(-c2csc(N)n2)cn3CC)CC1
Klebsiella pneumoniae
  MIC: 135 µM (≈ 63.8 µg/mL)
Candida parapsilosis
  MIC: 68 µM (≈ 32.1 µg/mL)
Staphylococcus aureus [1]
  MIC: 135 µM (≈ 63.8 µg/mL)
Enterococcus faecalis
  MIC: 68 µM (≈ 32.1 µg/mL)
Escherichia coli [2]
  MIC: 68 µM (≈ 32.1 µg/mL)
Staphylococcus aureus [3]
  MIC: 135 µM (≈ 63.8 µg/mL)
Aspergillus fumigatus
  MIC: 542 µM (≈ 256 µg/mL)
Acinetobacter baumannii
  MIC: 135 µM (≈ 63.8 µg/mL)
Pseudomonas aeruginosa [4]
  MIC: 135 µM (≈ 63.8 µg/mL)
Staphylococcus aureus [5]
  MIC: 68 µM (≈ 32.1 µg/mL)
Candida albicans [6]
  MIC: 542 µM (≈ 256 µg/mL)
Candida tropicalis
  MIC: 68 µM (≈ 32.1 µg/mL)
Pseudomonas aeruginosa [7]
  MIC: 135 µM (≈ 63.8 µg/mL)
Candida albicans [8]
  MIC: 1080 µM (≈ 512 µg/mL)
Escherichia coli [9]
  MIC: 135 µM (≈ 63.8 µg/mL)
Staphylococcus aureus [10]
  MIC: 34 µM (≈ 16.1 µg/mL)

## CCn1cc(-c2csc(N)n2)c(=O)c2cc(F)c(N3CCN(CC(C)=O)CC3)cc21
Klebsiella pneumoniae
  MIC: 72 µM (≈ 30.9 µg/mL)
Candida parapsilosis
  MIC: 288 µM (≈ 124 µg/mL)
Staphylococcus aureus [1]
  MIC: 72 µM (≈ 30.9 µg/mL)
Enterococcus faecalis
  MIC: 288 µM (≈ 124 µg/mL)
Escherichia coli [2]
  MIC: 288 µM (≈ 124 µg/mL)
Staphylococcus aureus [3]
  MIC: 288 µM (≈ 124 µg/mL)
Aspergillus fumigatus
  MIC: 575 µM (≈ 247 µg/mL)
Acinetobacter baumannii
  MIC: 288 µM (≈ 124 µg/mL)
Pseudomonas aeruginosa [4]
  MIC: 288 µM (≈ 124 µg/mL)
Staphylococcus aureus [5]
  MIC: 575 µM (≈ 247 µg/mL)
Candida albicans [6]
  MIC: 144 µM (≈ 61.9 µg/mL)
Candida tropicalis
  MIC: 288 µM (≈ 124 µg/mL)
Pseudomonas aeruginosa [7]
  MIC: 36 µM (≈ 15.5 µg/mL)
Candida albicans [8]
  MIC: 575 µM (≈ 247 µg/mL)
Escherichia coli [9]
  MIC: 1150 µM (≈ 494 µg/mL)
Staphylococcus aureus [10]
  MIC: 144 µM (≈ 61.9 µg/mL)

## CCn1cc(-c2csc(N)n2)c(=O)c2cc(F)c(N3CCN(C/C(C)=N/O)CC3)cc21
Klebsiella pneumoniae
  MIC: 72 µM (≈ 32 µg/mL)
Candida parapsilosis
  MIC: 72 µM (≈ 32 µg/mL)
Staphylococcus aureus [1]
  MIC: 72 µM (≈ 32 µg/mL)
Enterococcus faecalis
  MIC: 288 µM (≈ 128 µg/mL)
Escherichia coli [2]
  MIC: 72 µM (≈ 32 µg/mL)
Staphylococcus aureus [3]
  MIC: 36 µM (≈ 16 µg/mL)
Aspergillus fumigatus
  MIC: 288 µM (≈ 128 µg/mL)
Acinetobacter baumannii
  MIC: 288 µM (≈ 128 µg/mL)
Pseudomonas aeruginosa [4]
  MIC: 288 µM (≈ 128 µg/mL)
Staphylococcus aureus [5]
  MIC: 144 µM (≈ 64 µg/mL)
Candida albicans [6]
  MIC: 72 µM (≈ 32 µg/mL)
Candida tropicalis
  MIC: 288 µM (≈ 128 µg/mL)
Pseudomonas aeruginosa [7]
  MIC: 144 µM (≈ 64 µg/mL)
Candida albicans [8]
  MIC: 72 µM (≈ 32 µg/mL)
Escherichia coli [9]
  MIC: 288 µM (≈ 128 µg/mL)
Staphylococcus aureus [10]
  MIC: 72 µM (≈ 32 µg/mL)

## OC(Cn1cncn1)(Cn1cncn1)c1ccc(F)cc1F [FLUCONAZOLE]
Candida parapsilosis
  MIC: 13 µM (≈ 3.98 µg/mL)
Aspergillus fumigatus
  MIC: 836 µM (≈ 256 µg/mL)
Candida albicans [6]
  MIC: 7 µM (≈ 2.14 µg/mL)
Candida tropicalis
  MIC: 26 µM (≈ 7.96 µg/mL)
Candida albicans [8]
  MIC: 13 µM (≈ 3.98 µg/mL)

## CCn1cc(-c2csc(N)n2)c(=O)c2cc(F)c(N3CCN(C/C(=N/OC)c4ccc(F)cc4F)CC3)cc21
Klebsiella pneumoniae
  MIC: 460 µM (≈ 256 µg/mL)
Candida parapsilosis
  MIC: 920 µM (≈ 512 µg/mL)
Staphylococcus aureus [1]
  MIC: 230 µM (≈ 128 µg/mL)
Enterococcus faecalis
  MIC: 460 µM (≈ 256 µg/mL)
Escherichia coli [2]
  MIC: 460 µM (≈ 256 µg/mL)
Staphylococcus aureus [3]
  MIC: 460 µM (≈ 256 µg/mL)
Aspergillus fumigatus
  MIC: 460 µM (≈ 256 µg/mL)
Acinetobacter baumannii
  MIC: 460 µM (≈ 256 µg/mL)
Pseudomonas aeruginosa [4]
  MIC: 460 µM (≈ 256 µg/mL)
Staphylococcus aureus [5]
  MIC: 460 µM (≈ 256 µg/mL)
Candida albicans [6]
  MIC: 460 µM (≈ 256 µg/mL)
Candida tropicalis
  MIC: 460 µM (≈ 256 µg/mL)
Pseudomonas aeruginosa [7]
  MIC: 460 µM (≈ 256 µg/mL)
Candida albicans [8]
  MIC: 920 µM (≈ 512 µg/mL)
Escherichia coli [9]
  MIC: 460 µM (≈ 256 µg/mL)
Staphylococcus aureus [10]
  MIC: 460 µM (≈ 256 µg/mL)

## CCn1cc(-c2csc(N)n2)c(=O)c2cc(F)c(N3CCN(C/C(C)=N/OCc4ccc(Cl)cc4Cl)CC3)cc21
Klebsiella pneumoniae
  MIC: 848 µM (≈ 512 µg/mL)
Candida parapsilosis
  MIC: 848 µM (≈ 512 µg/mL)
Staphylococcus aureus [1]
  MIC: 424 µM (≈ 256 µg/mL)
Enterococcus faecalis
  MIC: 424 µM (≈ 256 µg/mL)
Escherichia coli [2]
  MIC: 848 µM (≈ 512 µg/mL)
Staphylococcus aureus [3]
  MIC: 848 µM (≈ 512 µg/mL)
Aspergillus fumigatus
  MIC: 424 µM (≈ 256 µg/mL)
Acinetobacter baumannii
  MIC: 848 µM (≈ 512 µg/mL)
Pseudomonas aeruginosa [4]
  MIC: 848 µM (≈ 512 µg/mL)
Staphylococcus aureus [5]
  MIC: 848 µM (≈ 512 µg/mL)
Candida albicans [6]
  MIC: 106 µM (≈ 64 µg/mL)
Candida tropicalis
  MIC: 424 µM (≈ 256 µg/mL)
Pseudomonas aeruginosa [7]
  MIC: 848 µM (≈ 512 µg/mL)
Candida albicans [8]
  MIC: 848 µM (≈ 512 µg/mL)
Escherichia coli [9]
  MIC: 424 µM (≈ 256 µg/mL)
Staphylococcus aureus [10]
  MIC: 848 µM (≈ 512 µg/mL)

## CCn1cc(-c2csc(N)n2)c(=O)c2cc(F)c(N3CCN(C/C(=N/OC)c4ccc(Cl)cc4)CC3)cc21
Klebsiella pneumoniae
  MIC: 231 µM (≈ 128 µg/mL)
Candida parapsilosis
  MIC: 115 µM (≈ 63.8 µg/mL)
Staphylococcus aureus [1]
  MIC: 29 µM (≈ 16.1 µg/mL)
Enterococcus faecalis
  MIC: 115 µM (≈ 63.8 µg/mL)
Escherichia coli [2]
  MIC: 461 µM (≈ 256 µg/mL)
Staphylococcus aureus [3]
  MIC: 58 µM (≈ 32.2 µg/mL)
Aspergillus fumigatus
  MIC: 461 µM (≈ 256 µg/mL)
Acinetobacter baumannii
  MIC: 115 µM (≈ 63.8 µg/mL)
Pseudomonas aeruginosa [4]
  MIC: 231 µM (≈ 128 µg/mL)
Staphylococcus aureus [5]
  MIC: 231 µM (≈ 128 µg/mL)
Candida albicans [6]
  MIC: 463 µM (≈ 257 µg/mL)
Candida tropicalis
  MIC: 115 µM (≈ 63.8 µg/mL)
Pseudomonas aeruginosa [7]
  MIC: 58 µM (≈ 32.2 µg/mL)
Candida albicans [8]
  MIC: 231 µM (≈ 128 µg/mL)
Escherichia coli [9]
  MIC: 231 µM (≈ 128 µg/mL)
Staphylococcus aureus [10]
  MIC: 231 µM (≈ 128 µg/mL)

## CCn1cc(-c2csc(N)n2)c(=O)c2cc(F)c(N3CCN(C/C(=N/OC)c4ccc(Cl)cc4Cl)CC3)cc21
Klebsiella pneumoniae
  MIC: 217 µM (≈ 128 µg/mL)
Candida parapsilosis
  MIC: 217 µM (≈ 128 µg/mL)
Staphylococcus aureus [1]
  MIC: 434 µM (≈ 256 µg/mL)
Enterococcus faecalis
  MIC: 434 µM (≈ 256 µg/mL)
Escherichia coli [2]
  MIC: 869 µM (≈ 512 µg/mL)
Staphylococcus aureus [3]
  MIC: 54 µM (≈ 31.8 µg/mL)
Aspergillus fumigatus
  MIC: 434 µM (≈ 256 µg/mL)
Acinetobacter baumannii
  MIC: 54 µM (≈ 31.8 µg/mL)
Pseudomonas aeruginosa [4]
  MIC: 217 µM (≈ 128 µg/mL)
Staphylococcus aureus [5]
  MIC: 217 µM (≈ 128 µg/mL)
Candida albicans [6]
  MIC: 217 µM (≈ 128 µg/mL)
Candida tropicalis
  MIC: 54 µM (≈ 31.8 µg/mL)
Pseudomonas aeruginosa [7]
  MIC: 217 µM (≈ 128 µg/mL)
Candida albicans [8]
  MIC: 434 µM (≈ 256 µg/mL)
Escherichia coli [9]
  MIC: 109 µM (≈ 64.3 µg/mL)
Staphylococcus aureus [10]
  MIC: 217 µM (≈ 128 µg/mL)
